Test results: ChEMBL document CHEMBL1123309, “Esters and lactones of phenolic amino carboxylic acids: prodrugs for iron chelation” (J Med Chem, 1986)
Several values for one entry are separate records, joined by “and”; a condition that tells them apart may be missing. Equal values may be shown once.

Assays:
Rattus norvegicus [1] = assay: Percent change in iron levels was determined in urine using iron overload rat model where the route of administration is Peroral; assay type: functional
[2] = Compound was evaluated for lethal dose after intraperitoneal administration using iron overload rat model; assay type: toxicity, organism-based; settings: in vivo, ip
Rattus norvegicus [3] = assay: Percent change in iron levels was determined in feces using iron overload rat model where the route of administration is Peroral; assay type: functional
Rattus norvegicus [4] = assay: Percent change in iron levels was determined in feces using iron overload rat model where the route of administration is Intraperitoneal; assay type: functional
Rattus norvegicus [5] = assay: Percent change in iron levels was determined in urine using iron overload rat model where the route of administration is Intraperitoneal; assay type: functional
Mus musculus [6] = assay: BDF1 male mice were administered with 200 mg/kg intraperitoneally and percent change in iron levels was determined in Spleen; assay type: functional; settings: route intraperitoneal
Procedure, shortened: (§1)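 Male BDF1 mice made iron-overloaded by transfusion of washed, heat-treated (50 °C, 30 min) canine red cells. Dosing began 2 days after the last transfusion, once daily for 7 days, in distilled water or 2% Polysorbate 80 suspension. Daily group urine was collected. Pooled feces were digested in 1 N HCl (90 °C, 30 min). Liver and spleen were homogenized in saline. Iron was measured by atomic absorption and expressed as % change vs transfused controls.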

Mus musculus [7] = assay: BDF1 male mice were administered reduced to 100 mg/kg on day 4 intraperitoneally and percent change in iron levels was determined in Spleen; assay type: functional; settings: route oral, in the assay text read “orally” for “intraperitoneally”; procedure, shortened: as §1
Mus musculus [8] = assay: BDF1 male mice were administered reduced to 100 mg/kg on day 4 intraperitoneally and percent change in iron levels was determined in Urine; assay type: functional; settings: route oral, in the assay text read “orally” for “intraperitoneally”; procedure, shortened: as §1
Mus musculus [9] = assay: BDF1 male mice were administered with 200 mg/kg intraperitoneally and percent change in iron levels was determined in Urine; assay type: functional; settings: route intraperitoneal; procedure, shortened: as §1
Mus musculus [10] = assay: BDF1 male mice were administered reduced to 100 mg/kg on day 4 intraperitoneally and percent change in iron levels was determined in Liver; assay type: functional; settings: route oral, in the assay text read “orally” for “intraperitoneally”; procedure, shortened: as §1
Mus musculus [11] = assay: BDF1 male mice were administered with 200 mg/kg intraperitoneally and number of survivors was determined out of 10 tested; assay type: functional; settings: route intraperitoneal, 200 mg/kg
Procedure, shortened: (§2)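 Male BDF1 mice were iron-loaded by transfusion of canine red cells. The cells were heparinised, washed twice in isotonic saline and heated at 50 °C for 30 min. Dosing started two days after the last transfusion, once daily for 7 consecutive days. Compounds were given in distilled water or as a fine aqueous suspension with Polysorbate 80 (2% final). Toxic signs were recorded daily and survivors counted per group.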

Mus musculus [12] = assay: BDF1 male mice were administered with 200 mg/kg intraperitoneally and percent change in iron levels was determined in Feces; assay type: functional; settings: route intraperitoneal; procedure, shortened: as §1
Mus musculus [13] = assay: BDF1 male mice were administered reduced to 100 mg/kg on day 4 intraperitoneally and percent change in iron levels was determined in Feces; assay type: functional; settings: route oral, in the assay text read “orally” for “intraperitoneally”; procedure, shortened: as §1
Mus musculus [14] = assay: BDF1 male mice were administered with 200 mg/kg orally and percent change in iron levels was determined in Liver; assay type: functional; settings: route oral; procedure, shortened: as §1
Mus musculus [15] = assay: BDF1 male mice were administered with the compound and number of survivors was determined out of 10 tested at a dose 375 mg/kg intraperitoneal
Mus musculus [16] = assay: BDF1 male mice were administered with 200 mg/kg orally and percent change in iron levels was determined in spleen; assay type: functional; settings: route oral; procedure, shortened: as §1
Mus musculus [17] = assay: BDF1 male mice were administered with 50 mg/kg orally and percent change in iron levels was determined in spleen; assay type: functional; settings: dose 375 mg/kg; route intraperitoneal; in the assay text read “375 mg/kg intraperitoneally” for “50 mg/kg orally”
Mus musculus [18] = assay: BDF1 male mice were administered with the compound and number of survivors was determined out of 10 tested at a dose 200 mg/kg peroral; assay type: functional; settings: route oral; procedure, shortened: as §2
Mus musculus [19] = assay: BDF1 male mice were administered with 200 mg/kg orally and percent change in iron levels was determined in Urine; assay type: functional; settings: route oral; procedure, shortened: as §1
Mus musculus [20] = assay: BDF1 male mice were administered with 100 mg/kg orally and percent change in iron levels was determined in spleen; assay type: functional; settings: dose 400 mg/kg; route oral; in the assay text read “400 mg/kg” for “100 mg/kg”; procedure, shortened: as §1
Mus musculus [21] = assay: BDF1 male mice were administered with 200 mg/kg orally and percent change in iron levels was determined in Feces; assay type: functional; settings: route oral; procedure, shortened: as §1
Mus musculus [22] = assay: BDF1 male mice were administered with 25 mg/kg orally and percent change in iron levels was determined in spleen; assay type: functional; settings: dose 200 mg/kg; route intraperitoneal; in the assay text read “200 mg/kg intraperitoneally” for “25 mg/kg orally”
Mus musculus [23] = assay: BDF1 male mice were administered with the compound and number of survivors was determined out of 10 tested at a dose 400 mg/kg peroral; assay type: functional; settings: route oral; procedure, shortened: as §2

COC(=O)C(NCCNC(C(=O)OC)c1ccccc1O)c1ccccc1O (stereo not drawn)
Iron change (Rattus norvegicus [1]): 115%
LD50 [2]: ≥ 800 mg/kg
Iron change (Rattus norvegicus [3]): 89%
Iron change (Rattus norvegicus [4]): 104%
Iron change (Rattus norvegicus [5]): 188%

O=C(O)CN(CCN(CC(=O)O)Cc1ccccc1O)Cc1ccccc1O
Iron change (Mus musculus [6]): -5%
Iron change (Mus musculus [7]): -9%
Iron change (Mus musculus [8]): 14%
Iron change (Mus musculus [9]): 50%
Iron change (Rattus norvegicus [1]): 40%
LD50 [2]: ≥ 800 mg/kg
Iron change (Mus musculus [10]): -3%
Iron change (Rattus norvegicus [3]): 53%
Iron change (Rattus norvegicus [4]): 195%
No. of survivors (Mus musculus [11]): 10 and 9
Iron change (Mus musculus [12]): 38%
Iron change (Rattus norvegicus [5]): 196%
Iron change (Mus musculus [13]): -7%

COC(=O)CN(CCN(CC(=O)OC)Cc1ccccc1OC(C)=O)Cc1ccccc1OC(C)=O [DIMETHYL ESTER]
Iron change (Mus musculus [14]): -40%
No. of survivors (Mus musculus [15]): 10
Iron change (Mus musculus [16]): -13%
Iron change (Mus musculus [17]): -5%
No. of survivors (Mus musculus [18]): 10
Iron change (Mus musculus [19]): 138%
Iron change (Mus musculus [20]): -46%
Iron change (Mus musculus [21]): -41%
Iron change (Mus musculus [22]): -22%
No. of survivors (Mus musculus [23]): 6
